Reference: ChEMBL document CHEMBL1122045, “Synthesis and pharmacological evaluation of reduced diastereoisomeric and quaternary ammonium derivatives of calcium antagonistic (methylenedioxy)indenes on the isolated rat aorta” (J Med Chem, 1982)

Experiments:
Rattus norvegicus [1] = species: Rattus norvegicus; assay: Evaluated for its potency (IC 50) against potassium Chloride (KCl) (at a dose level of 40 mM) induced aortic contractions in male Sprague-Dawley rats.; format: functional; conditions: Aorta
Summary of the method: (§1)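 Thoracic aorta segments (2.5 cm) from male Sprague–Dawley rats (250–300 g) were equilibrated 1–1.5 h, then contracted with NE 1×10^-7 M or KCl 40 mM, final bath levels. Compound was added in rising concentrations, up to 30 min per step. Tension was taken as % of pre-drug control, fatigue-adjusted. Per-tissue probit transform with linear regression gave IC50.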

Rattus norvegicus [2] = species: Rattus norvegicus; assay: Evaluated for its potency against norepinephrine (NE) (at a dose level of 10 E-7 M) induced aortic contractions in male Sprague-Dawley rats.; format: functional; conditions: Aorta; summary of the method: as §1

| SMILES | IC50 (Rattus norvegicus [1]) [µM] | IC50 (Rattus norvegicus [2]) [µM] |
| --- | --- | --- |
| CCC[C@@H]1Cc2cc3c(cc2[C@@H]1[N+](C)(C)C)OCO3 | 871 | 1020 |
| CCCC[C@@H]1Cc2cc3c(cc2[C@@H]1N(C)C)OCO3 | 17.4 | 37.9 |
| CCCC[C@@H]1Cc2cc3c(cc2[C@@H]1[N+](C)(C)C)OCO3 | 175 | 281 |
| CCC[C@@H]1Cc2cc3c(cc2[C@@H]1N(C)C)OCO3 | 30 | 59.4 |
| CCCCC1=Cc2cc3c(cc2C1N(C)C)OCO3 (stereo not given) | 20.3 | 74.1 |
| CCCC1=Cc2cc3c(cc2C1[N+](C)(C)C)OCO3 (stereo not given) | 547 | 382 |
| CCCC1=Cc2cc3c(cc2C1N(C)C)OCO3 (stereo not given) | 21.4 | 78.2 |
| CCCC[C@@H]1Cc2cc3c(cc2[C@H]1N(C)C)OCO3 | 31.1 | 151 |
| CCCCC1=Cc2cc3c(cc2C1[N+](C)(C)C)OCO3 (stereo not given) | 169 | 128 |
| CCC[C@@H]1Cc2cc3c(cc2[C@H]1N(C)C)OCO3 | 98.9 | 383 |
